Most compounds without a hit are left out; they make up all but 3.2% or so of the library.
JMJD2C inh = inhibitors of GASC-1 histone demethylase, primary screen, biochemical, fluorescence, DELFIA europium | AID 2099, 2009 | Lysine-specific demethylase 4C (Homo sapiens), Q9H3R0 | inhibition, % at 2.35 µM | GST-JMJD2C(1-420) H3K9me3 demethylation | hit rate 0.069% among 330,000;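 active = more than half of a compound's replicate wells show inhibition beyond 50%, single wells judged on their own value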;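 also: signal counts dimethyl H3K9 product captured on neutravidin plate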
Target sequence (Q9H3R0 1-420 limits assumed): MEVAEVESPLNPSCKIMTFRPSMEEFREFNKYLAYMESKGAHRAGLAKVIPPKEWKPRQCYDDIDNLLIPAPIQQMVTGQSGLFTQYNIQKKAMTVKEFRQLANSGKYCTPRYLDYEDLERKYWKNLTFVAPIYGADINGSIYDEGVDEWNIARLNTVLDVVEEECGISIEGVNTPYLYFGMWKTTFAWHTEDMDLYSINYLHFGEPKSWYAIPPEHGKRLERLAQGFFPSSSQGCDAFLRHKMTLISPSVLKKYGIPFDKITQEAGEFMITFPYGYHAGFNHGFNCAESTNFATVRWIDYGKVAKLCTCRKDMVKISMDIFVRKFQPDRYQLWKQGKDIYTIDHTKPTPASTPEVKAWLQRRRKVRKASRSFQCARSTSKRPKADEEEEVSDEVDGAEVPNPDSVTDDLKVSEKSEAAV
NR2E3 ag-1 = NR2E3 agonists in two-hybrid cells, primary screen, cell-based, luminescence, CHO-S, Gal4-NCOR/VP16-NR2E3 | AID 602229, 2012 | inhibition of corepressor binding, % at 3.98 µM | luciferase | hit rate 0.35% among 360,000;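 active = inhibition above the mean of all tested compounds plus 3 SD, cut at about 70% in these data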;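 also: higher means lower luciferase signal from less NR2E3 corepressor binding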
DAX1 inh-1 = DAX1 (NR0B1) inhibitors on StAR promoter, primary screen, cell-based, luminescence, SF-1 (NR5A1), full-length DAX-1. hit rate 1.1% among 370,000. inhibition, % at 6.8 µM. HEK293T StAR-luciferase reporter, SF-1/DAX-1 repression relief;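 active = inhibition above the mean over all tested compounds plus 3 SD, cut at about 3.6% in these data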;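 also: higher inhibition means more luminescence from relief of DAX-1 repression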
DAX1 inh-2 = DAX1 (NR0B1) inhibitors, primary screen, cell-based, HEK293, Gal4-DAX1, luciferase luminescence; Nuclear receptor subfamily 0 group B member 1 (Homo sapiens), P51843; HEK293 Gal4-DAX1 luciferase reporter; inhibition, % at 6.75 µM; hit rate 0.99% among 340,000; AID 504766, 2011;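 active = inhibition above the mean over all tested compounds plus 3 SD, cut at about 4.2% in these data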;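 also: inhibition shows as a rise in luminescence from relieved DAX1 repression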
SMARCA2 activ = SMARCA2 (BRM) function activators, primary screen, cell-based, luminescence, high throughput; hit rate 1% among 370,000; MG213 cells, MMTV-luciferase reporter, dexamethasone, overnight; AID 652017, 2013; activation, % at 9.1 µM; in the data active = activation above about 7.8%
NR2E3 ag-2 = inhibitors of NR2E3-RetCOR corepressor binding, primary screen, NR2E3 agonist project, biochemical, TR-FRET, GST-NR2E3, biotin-RetCOR; Photoreceptor-specific nuclear receptor (Homo sapiens), Q9Y5X4; 1536-well; inhibition of corepressor binding, % at 4.78 µM; hit rate 0.12% among 320,000; AID 2300, 2010;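 active = percent inhibition above the cutoff of mean plus 3 SD of all tested compounds, set per screening campaign, cut at about 20% in these data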
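Format: 1536-well format; test system: GST-NR2E3 and biotin-RetCOR proteins; read-out basis: percent inhibition of TR-FRET ratio; timing: 5 h incubation at 4 °C; detection: time-resolved FRET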
NR2E3 ag confirm = NR2E3 agonist confirmation in cells, cell-based, luminescence, CHO-S two-hybrid | hit rate 51% among 2,300 | shares compounds with NR2E3 ag-1 | CHO-S mammalian two-hybrid NR2E3-NCOR, luciferase luminescence | inhibition, % at 3.98 µM;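 active = average inhibition above a cutoff equal to the mean inhibition of all tested compounds plus one SD, cut at about 70% in these data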
VP16 counter = GAL4-VP16 reporter modulators, confirmation, counter-screen for NR2E3 agonist project, cell-based, luminescence, CHO-S, high throughput. shares compounds with NR2E3 ag-1. CHO-S GAL4-VP16 luciferase reporter. inhibition, % at 3.98 µM. hit rate 29% among 2,300. AID 624379, 2012;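 active = mean inhibition above a cutoff equal to the average over all tested compounds plus one standard deviation, cut at about 70% in these data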;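 also: luciferase from a UAS reporter driven by GAL4-VP16 transactivation; higher means less reporter light so more repression of VP16 activity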
A number is an active result.

Screening CCOC(=O)C1CCN(S(=O)(=O)c2ccc(OC)c(C(=O)N3CCCCC3)c2)CC1 returned JMJD2C inh inactive, NR2E3 ag-1 inactive, DAX1 inh-1 inactive, DAX1 inh-2 inactive, SMARCA2 activ inactive and NR2E3 ag-2 inactive.
For C=CCC[C@H](Cc1ccc(F)cc1)C(=O)OC[C@@H](NC(=O)[C@@H](CC=C)CC(=O)N(CCO)Cc1ccccc1)C(C)(C)C the results were JMJD2C inh inactive, NR2E3 ag-1 inactive, DAX1 inh-1 inactive, DAX1 inh-2 inactive and SMARCA2 activ inactive.
For CNc1nc(Nc2ccc(C)cc2C)c2sccc2n1 the results were NR2E3 ag-1 inactive, DAX1 inh-1 inactive, SMARCA2 activ inactive, NR2E3 ag confirm inactive and VP16 counter inactive.
For O=C(NC(c1cccnc1)C(F)(F)F)c1cc(COc2ccc3c(c2)CCCC3)on1 (stereo not given) the results were JMJD2C inh inactive, NR2E3 ag-1 96.3, DAX1 inh-1 inactive, DAX1 inh-2 inactive, SMARCA2 activ inactive, NR2E3 ag-2 inactive, NR2E3 ag confirm 96.8 and VP16 counter 78.7.
Screening COCCn1c(C)cc(C(=O)COC(=O)c2cccc(O)c2)c1C returned JMJD2C inh inactive, NR2E3 ag-1 inactive, DAX1 inh-1 inactive, DAX1 inh-2 inactive, SMARCA2 activ inactive, NR2E3 ag-2 inactive, NR2E3 ag confirm inactive and VP16 counter inactive.
Screening COC1=C(OC)C(=O)C(Sc2ccc3ccccc3c2)=CC1=O returned NR2E3 ag-1 84, DAX1 inh-1 inactive, DAX1 inh-2 inactive, SMARCA2 activ inactive, NR2E3 ag confirm 94 and VP16 counter inactive.
Screening CC(=O)N1CCc2c1cccc2S(=O)(=O)NC(CC(C)C)C(=O)Nc1ccc(F)cc1Cl (stereo not given) returned DAX1 inh-1 inactive and SMARCA2 activ inactive.
`CCCCNC(=O)NS(=O)(=O)c1ccc(NC(=O)CSc2ncnc3scc(-c4ccc(C)cc4)c23)cc1` gave DAX1 inh-1 inactive and SMARCA2 activ inactive.
For O=C(Nc1nc(=O)[nH]s1)c1ccccc1 the results were JMJD2C inh inactive, NR2E3 ag-1 inactive, DAX1 inh-1 inactive, DAX1 inh-2 inactive, SMARCA2 activ inactive and NR2E3 ag-2 inactive.
Screening Cc1sc2nc(CN3CCOCC3)nc(NS(=O)(=O)c3ccc4c(c3)OCCO4)c2c1C returned JMJD2C inh inactive, NR2E3 ag-1 inactive, DAX1 inh-1 inactive, DAX1 inh-2 inactive, SMARCA2 activ inactive and NR2E3 ag-2 inactive.
For CCC(=O)Nc1cccc(-c2ccc(N3CCC(C)CC3)nn2)c1 the results were JMJD2C inh inactive, NR2E3 ag-1 inactive, DAX1 inh-1 inactive, DAX1 inh-2 inactive, SMARCA2 activ inactive and NR2E3 ag-2 inactive.
c1ccc(N2CCN(c3nc(-c4ccccn4)nc4ccccc34)CC2)cc1 was read as JMJD2C inh inactive, NR2E3 ag-1 100, DAX1 inh-1 inactive, DAX1 inh-2 inactive, SMARCA2 activ inactive, NR2E3 ag-2 inactive, NR2E3 ag confirm inactive and VP16 counter inactive.
For COc1ccc(OC)c(NC(=O)CSc2nnnn2-c2ccc3c(c2)OCO3)c1 the results were JMJD2C inh inactive, NR2E3 ag-1 101, DAX1 inh-1 inactive, DAX1 inh-2 inactive, SMARCA2 activ inactive, NR2E3 ag-2 inactive, NR2E3 ag confirm 100 and VP16 counter inactive.
Screening O=S(=O)(c1cc(C(F)(F)F)ccc1Cl)N1CCN(c2ncnc3ccccc23)CC1 returned NR2E3 ag-1 99, DAX1 inh-1 inactive, DAX1 inh-2 inactive, SMARCA2 activ inactive, NR2E3 ag confirm 95 and VP16 counter 86.

Source: PubChem
